Like-named read-outs stand apart in the source and are kept apart here.
Assays:
human integrin αvβ3 = human integrin αvβ3 (Homo sapiens, UniProt P05106+P06756); assay type: binding; conditions: SD
Summary of the method: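 Immobilized isolated human αvβ3 integrin incubated with biotinylated vitronectin (1 μg mL−1) plus test compound over 10−5–10−12 M. Bound biotinylated vitronectin measured. IC50 taken as the concentration giving 50 % inhibition of vitronectin binding, calculated from the concentration-response data. Values are mean ± standard deviation of duplicate measurements.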

integrin α5β1 [1] = molecular target: T1, integrin α5β1 (Homo sapiens, UniProt P05556+P08648); assay: Integrin α5β1 binding assay
integrin α5β1 [2] = molecular target: T1, integrin α5β1; conditions: read-out: α5β1 IC50; cited from earlier work

With `COc1ccc(C[C@H]2NC(=O)/C=C/C[C@@H]([C@H](C)[C@@H](OC(=O)CNC(=O)CCc3cn(CCOCCOCCOCCOCC(=O)NCc4ccc(CN5C(=O)[C@H]6CC(=O)N[C@H](C(=O)O)CC(=O)NCC(=O)N[C@@H](CCCNC(=N)N)C(=O)NC[C@H]5C(=O)N6)cc4)nn3)[C@@H](Cl)c3ccccc3)OC(=O)[C@H](CC(C)C)OC(=O)C(C)(C)CNC2=O)cc1Cl` [compound 14, cyclo[DKP‐isoDGR]‐PEG4‐uncl‐Cry‐55gly] the IC50 (human integrin αvβ3) was 10.2 ± 0.4 nM.

`COc1ccc(C[C@H]2NC(=O)/C=C/C[C@@H]([C@H](C)[C@@H](OC(=O)CNC(=O)OCc3ccc(NC(=O)[C@H](C)NC(=O)[C@@H](NC(=O)CCc4cn(CCOCCOCCOCCOCC(=O)NCc5ccc(CN6C(=O)[C@H]7CC(=O)N[C@H](C(=O)O)CC(=O)NCC(=O)N[C@@H](CCCNC(=N)N)C(=O)NC[C@H]6C(=O)N7)cc5)nn4)C(C)C)cc3)[C@@H](Cl)c3ccccc3)OC(=O)[C@H](CC(C)C)OC(=O)C(C)(C)CNC2=O)cc1Cl` [compound 11, cyclo[DKP‐isoDGR]‐PEG4‐Val−Ala‐PABC‐Cry‐55gly] gave an IC50 (human integrin αvβ3) of 5.5 ± 2.8 nM.

In the case of `COc1ccc(C[C@H]2NC(=O)/C=C/C[C@@H]([C@H](C)[C@@H](OC(=O)CNC(=O)OCc3ccc(NC(=O)[C@H](C)NC(=O)[C@@H](NC(=O)CCc4cn(CCOCCOCCOCCOCC(=O)NCc5ccc(CN6C(=O)[C@H]7CC(=O)N[C@@H](CCCNC(=N)N)C(=O)NCC(=O)N[C@@H](CC(=O)O)C(=O)NC[C@H]6C(=O)N7)cc5)nn4)C(C)C)cc3)[C@@H](Cl)c3ccccc3)OC(=O)[C@H](CC(C)C)OC(=O)C(C)(C)CNC2=O)cc1Cl` [compound 10, cyclo[DKP‐RGD]‐PEG4‐Val−Ala‐PABC‐Cry‐55gly], the IC50 (human integrin αvβ3) is reported as 7.2 ± 1.5 nM.

In the case of `N=C(N)NCCC[C@@H]1NC(=O)CNC(=O)C[C@@H](C(=O)O)NC(=O)C[C@H]2NC(=O)[C@H](CNC1=O)N(Cc1ccccc1)C2=O` [compound 3, cyclo[DKP‐isoDGR]], the IC50 (integrin α5β1 [1]) is reported as 1070 nM.

For `N=C(N)NCCC[C@@H]1NC(=O)C[C@H]2NC(=O)[C@H](CNC(=O)[C@H](CC(=O)O)NC(=O)CNC1=O)N(Cc1ccccc1)C2=O` [compound 1, cyclo[DKP‐RGD]], the IC50 (integrin α5β1 [2]) is given as 532 nM.

Compound `COc1ccc(C[C@H]2NC(=O)/C=C/C[C@@H]([C@H](C)[C@@H](OC(=O)CNC(=O)CCc3cn(CCOCCOCCOCCOCC(=O)NCc4ccc(CN5C(=O)[C@H]6CC(=O)N[C@@H](CCCNC(=N)N)C(=O)NCC(=O)N[C@@H](CC(=O)O)C(=O)NC[C@H]5C(=O)N6)cc4)nn3)[C@@H](Cl)c3ccccc3)OC(=O)[C@H](CC(C)C)OC(=O)C(C)(C)CNC2=O)cc1Cl` [compound 13, cyclo[DKP‐RGD]‐PEG4‐uncl‐Cry‐55gly] has an IC50 (human integrin αvβ3) of 24.1 ± 1 nM.

— paper PMC6587324 (ChemistryOpen, 2019)
